First the molecules themselves.
B1: tRNA (parent)
chain: GUUCCGUUGGCGUAAUGGUAACGCGUCUCCCUCCUAAGGAGAAGACUGCGGGUUCGAGUCCCGUACGGAACG

The text below walks through data of the RNAGym collection of RNA variant scans (doi:10.1126/science.aae0568).

Fewer inactive variants are shown than the library holds.

Variants of B1 are the subject of this series. Briefly: yeast fitness relative to wild type (ratio to wild type); higher = fitter; tRNA-Arg(CCU), competitive growth, 37 C, YPD. The procedure, abridged:
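Start and end populations of a pooled competition were compared by 100-nucleotide paired-end sequencing of gene amplicons. The Saccharomyces cerevisiae strains carried tRNA-Arg(CCU) gene variants at the native genomic locus, synthesised with a 3% per-site mutation rate at 69 sites, and competed in YPD at 37°C for 24 hours in six parallel replicates. Darwinian fitness relative to wild type was based on the change in genotype frequencies. Genotypes required ≥ 100 starting reads, and estimates < 0.5 were set to 0.5.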
U8C C27U G41C C61G: the yeast fitness is 0.551. Consider U8C G23C U26C C29G A45U, for which the yeast fitness is not above 0.5. Consider U8C G50A C66A, for which the yeast fitness is not above 0.5.

For U8C U16A U19A C22U, the yeast fitness stood at 0.536. The result for U8C G9A A40C reads 0.672; that for U8G A15U, not above 0.5; that for U8C U16G G41C, not above 0.5.

In the case of U8C U28C, the yeast fitness worked out at 0.834. In the case of U8C U59A C66A, the yeast fitness was not above 0.5. The result for U8C C34U C55A C62U reads 0.619; that for U8C G25C C33A C61U, not above 0.5; that for U8C C27U C66U A69U, not above 0.5. The result for U8G A14G C46U C55A C66U reads not above 0.5; that for U8C C30A G39A U47A G63C, not above 0.5. In the case of U8G G17A C31A, the yeast fitness is not above 0.5.

Take U8G C24G G41A C49G C60A C62G A70C: the yeast fitness is not above 0.5. U8G C27U C62G: the yeast fitness was not above 0.5.

For U8C U32A A40U G41C C46A G52A, the yeast fitness is not above 0.5. The result for U8C G23A C34A A42U C46A A57C G67C reads not above 0.5; that for U8G A36C U53C A69G, not above 0.5; that for U8G C27U C30A A43C C60U, not above 0.5. On to U8G A65C, for which the yeast fitness is 0.733.

With U8C U32A U47A G56C, the yeast fitness came out at 0.944. The result for U8C U19A C22G C24U C33G reads not above 0.5. The result for U8G G17A C24G C66U reads not above 0.5; that for U8C C27U A36C G39C G48C G63U A70U, not above 0.5. The result for U8C U19C U54A reads 0.542; that for U8G A42G A57G, not above 0.5. In the case of U8G G17A A20C C22G C29G C34G, the yeast fitness was 0.549. As to U8C G12A A21U A70U, the yeast fitness was not above 0.5.

For U8G C11G U32A A70C, the yeast fitness is 0.599. The result for U8C U28A C29G A57C G67A reads not above 0.5; that for U8G A14G U26A C62U, 0.578. The result for U8G A43U C49U C55U reads not above 0.5; that for U8G C29U C31U U54G A65U G67A, not above 0.5; that for U8G C34A, not above 0.5. The result for U8C G18U A21C G63A reads not above 0.5; that for U8C G12A A40C A69C, 0.56; that for U8C U16C C29G, not above 0.5. Regarding U8C G18A C27U, the yeast fitness was found to be 0.531. The result for U8C U13G C22U C49A A69C reads not above 0.5; that for U8G G10C A20G G63A, not above 0.5. For U8G C24A U35G C46G U53C U54G, the yeast fitness was not above 0.5. With U8G A43C G52A, the yeast fitness amounted to 0.847.

On to U8C U13A G67U, for which the yeast fitness is 0.626.

Consider U8C U16C G67U, for which the yeast fitness was found to be 0.576. The result for U8C C60U reads 0.832.

In the case of U8C C60G, the yeast fitness was determined as 0.705.

Regarding U8C U16C C24U U47A C55U, the yeast fitness was not above 0.5.

In the case of U8C C34U A45C A69C A70C, the yeast fitness is not above 0.5. The result for U8C G9U C29A C34G A36G A40C U47A U64C reads not above 0.5. The result for U8G G12C C55A reads not above 0.5; that for U8C U26C, 0.837.

Consider U8C U26G, for which the yeast fitness amounted to 0.959. The result for U8C G50A A65C reads 0.603. The result for U8G G12A A20G reads not above 0.5; that for U8C C31G, 0.81; that for U8C C30G C31G U64G C66U, not above 0.5. Turning to U8C C29A C34G A36G A40C U47A, the yeast fitness was not above 0.5. The result for U8C G18C C33U A65C A69C reads 0.549; that for U8G C27A C31A C33G, not above 0.5; that for U8C G10A U19C C34A C46U A65C, not above 0.5.

On to U8G G12A G44A, for which the yeast fitness stood at 0.566. In the case of U8C C30A G48A, the yeast fitness turned out to be 0.731. The result for U8G A14U G18A G50A A57U A70G reads not above 0.5; that for U8G C22U G51C G58A, not above 0.5.

As to U8C G9A U13A A15G A37U C46U G68A, the yeast fitness was not above 0.5. Turning to U8C C30G A69C, the yeast fitness was not above 0.5.

With U8C G44C, the yeast fitness is 0.911.

As for U8G C24G G41A C49U, the yeast fitness is not above 0.5. The result for U8G G9C C33A G68A reads not above 0.5. In the case of U8C G12A C62A, the yeast fitness is not above 0.5.

U8G C27U G44C U47A C60U: the yeast fitness is not above 0.5.

In the case of U8C C27U C62G, the yeast fitness is not above 0.5.

As for U8G C33U A57C U64C A70G, the yeast fitness turned out to be 0.511. Consider U8G A37C G52C, for which the yeast fitness is 0.627. Regarding U8G C11A C30U A57U, the yeast fitness amounted to 0.613. The result for U8C U64A A65U reads 0.553. On to U8G G12A G50C G52C C55U, for which the yeast fitness came to 0.618.

As for U8C G9A G10A G23C C29U A36C C49G A70U, the yeast fitness was determined as 0.534. The result for U8C U54C reads 0.915; that for U8C G23C C29G, not above 0.5. The result for U8C U47C reads 0.913; that for U8C G25C C29G, not above 0.5; that for U8C G23C C29G A45U, not above 0.5. The result for U8C C30G C31G A65C reads 0.527; that for U8C U35G, 0.693. For the variant U8C U35A, the yeast fitness amounted to 0.6. The result for U8G C46U C55A C66U reads 0.524; that for U8C U16C G25C U47A A65G, not above 0.5; that for U8C G17A G50A A69C, not above 0.5. The result for U8G A20U G44C A57G reads not above 0.5. Turning to U8C G12C U26G, the yeast fitness was not above 0.5.

With U8C C49U, the yeast fitness was 0.903. The result for U8C C49A reads 0.704; that for U8C G18A C24A A37G A57G A69G, not above 0.5; that for U8C G23C C29G A45U C66U, not above 0.5.

In the case of U8C U13C C27A, the yeast fitness is 0.574. U8G C29G G38C G44A: the yeast fitness is 0.803. Consider U8C G44C C46A, for which the yeast fitness was determined as 0.769. The result for U8C G17A A40U G48A reads not above 0.5; that for U8C G44A U53C A70U, not above 0.5; that for U8G A21U C27G C49U, 0.687. The result for U8C U53A U64C reads not above 0.5. The result for U8G C49G A57U reads not above 0.5; that for U8C G9A A40C A45G A57G, not above 0.5.

For U8C G44A G48A C49A U59A, the yeast fitness is 0.524. The result for U8C G10A U19C G41A U47C reads 0.537. Take U8C G44A U53C C55A A70U: the yeast fitness is not above 0.5. The result for U8G C11U C24U A37U C66A reads not above 0.5; that for U8C G25C C49A, 0.515. Consider U8G C66U, for which the yeast fitness stood at 0.668. U8C C33G A43C: the yeast fitness was not above 0.5. The result for U8G A21C C46U reads 0.554; that for U8G A20C U35C C49A C62A, not above 0.5; that for U8G C22G G25A G63C, not above 0.5. The result for U8C U19A C24U G38A U54C C66A reads not above 0.5.

In the case of U8C G25C C31U, the yeast fitness was 0.696. The result for U8G C31U C33G U47A G50U reads 0.608; that for U8C C29U G38C A40C, not above 0.5; that for U8G C11G U32A G67C, not above 0.5. The result for U8C G38C reads 0.799; that for U8C G38A, 0.885; that for U8C G17A G41C A65U, not above 0.5. In the case of U8C G17A G41C A65C, the yeast fitness was not above 0.5.

Regarding U8C G10A C11G G12C C29G, the yeast fitness was not above 0.5. The result for U8G G17A A20C C22G C29G C34G C60U C62U A69G reads not above 0.5.

Turning to U8G C31U C66U, the yeast fitness is not above 0.5. The result for U8C C30A C46G U54A U64A G68A reads not above 0.5; that for U8C G9C A21C C24G U32G G38A, not above 0.5; that for U8G C61A, 0.562. The result for U8G C29G C66A reads not above 0.5; that for U8C U16A, 0.934. The result for U8C C30U C31A C33G C60A reads 0.586; that for U8G A21U C27G A57G, not above 0.5; that for U8G A14G C33U, not above 0.5. As to U8C G23A C34A A42U C46A C55G A65G, the yeast fitness was not above 0.5. As for U8C U16C A70U, the yeast fitness was found to be 0.577. The result for U8C G23A C30G C61A G67A reads not above 0.5.

Turning to U8C C30G C33G A70U, the yeast fitness was 0.571. The result for U8C G17C C22U C34A reads not above 0.5; that for U8C G52A G67A, not above 0.5.

For U8C G23A, the yeast fitness was 0.793. The result for U8C G25A reads 0.931. Turning to U8G A36U, the yeast fitness is 0.515. With U8C G17C C31A G68A, the yeast fitness was not above 0.5.

Consider U8C U26A A40U, for which the yeast fitness was 0.613. The result for U8G G10A C60U reads 0.585. In the case of U8C G56A A69C, the yeast fitness stood at 0.836. Consider U8C C31G G48A U54C, for which the yeast fitness was not above 0.5.

Turning to U8C C29A C34G A36G A40C U47A C62G G68A, the yeast fitness was 0.537.

Regarding U8C G41A, the yeast fitness was 0.92. The result for U8C G18C A21C G63A reads 0.587; that for U8G C30G C31U G39A, 0.507. The result for U8G G10C C11U A37G U59C reads not above 0.5; that for U8C G63A, 0.864. The result for U8C G9C U13A G25A A40C A57C C61A G67A reads not above 0.5; that for U8G C49U G51A A65U, not above 0.5; that for U8G A42G, 0.58. With U8G C34U A40C, the yeast fitness turned out to be 0.591. The result for U8C C27U A70G reads 0.738; that for U8C C29U U35G, not above 0.5. The result for U8C U16C U53G G56C C60A reads not above 0.5. The result for U8C G52C reads 0.639; that for U8C C31U A43U G48A U53A, not above 0.5. U8G A20G A37G G44A A65C: the yeast fitness was not above 0.5.

In the case of U8G A21C C24U C33A, the yeast fitness was not above 0.5.
